Compound activity from PubChem BioAssay.
STAT1 act = STAT1 signaling activators, primary screen, cell-based, HTS, luciferase reporter | NIH 3T3 STAT1-luciferase reporter, IFN-gamma, luminescence; 100% = IFN-gamma alone, no compound | activation (% of control), % at 5.5 µM | hit rate 2.6% among 200,000 | AID 932, 2007;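 active = activation above the screen-wide mean activation plus 3 SD, cut at about 130% in these data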
APP 5'UTR act = activators of APP 5'UTR luciferase reporter, primary screen, SH-SY5Y cells; activation, % at 2 µM; hit rate 1% among 190,000; AID 1276, 2008; SH-SY5Y APP 5'UTR luciferase reporter, luminescence; zero percent = DMSO vehicle wells;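 active = activation above a set limit, based on mean plus 3 SD of controls, cut at about 140% in these data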
NF-kB expr up = activators of NF-kB expression in neurons, primary screen, cell-based, HTS. human neuronal cells, NF-kB reporter expression; hits give high values. fold change at 12.5 µM. hit rate 1.6% among 190,000. AID 1239, 2008; in the data active = fold change above about 3.3
AHR act = AHR activators, primary screen, cell-based, luminescence, luciferase reporter, human; Aryl hydrocarbon receptor (Homo sapiens), P35869; AHR-responsive luciferase reporter cells; activation, % at 5 µM; hit rate 2.5% among 320,000; in the data active = activation above about 47%
Mdm2 ligase inh = MDM2-luciferase reporter signal enhancers, primary screen, MDM2 E3 ligase inhibitor project, cell-based, luminescence, 1536-well | signal enhancement, % at 5 µM | cell-based MDM2 ubiquitination luciferase reporter, 2 h; 0 = plate control, 100 = twice control, blank-subtracted | E3 ubiquitin-protein ligase Mdm2 (Homo sapiens), Q00987 | hit rate 0.11% among 210,000;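 active = signal enhancement of 30% or more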;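 note: luminescence tracks abundance of the self-degrading MDM2-luciferase fusion protein; higher signal means inhibition of MDM2 E3 ligase activity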
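system = mammalian cells stably expressing self-ubiquitinating, self-degrading MDM2 E3–luciferase fusion | quantity = 2000 cells per well seeded | incubation = 4 h cell settling then 2 h compound exposure, 37 °C | signal = SteadyLite luminescence, 15 min reagent step | benchmarks = plate control and blank wells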
PERK inh = block of dimerizer-induced PERK translation repression, primary screen, PERK inhibitor project, CHO PERK-DD cells, SEAP luminescence, HTS. Eukaryotic translation initiation factor 2-alpha kinase 3 (Homo sapiens), Q9NZJ5. hit rate 0.17% among 220,000. AID 1416, 2008. CHO PERK-DD fusion, SEAP luminescence translation reporter. inhibition, % at 5.6 µM;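 active = inhibition above the mean inhibition of all tested compounds plus 3 SD, set separately per screening campaign, cut at about 2.9% in these data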;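 note: PERK kinase domain activated by AP20187 dimerizer at 100 nM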
Hits are given with their value. This is a sample that favours compounds with a hit; in the whole collection about 4.5% have one here.

Results for O=C(CCc1ccccc1)Nc1ccc(Cl)cn1 ?
STAT1 act: 130; APP 5'UTR act: inactive; NF-kB expr up: inactive; AHR act: inactive; Mdm2 ligase inh: inactive; PERK inh: inactive

How did COc1cccc(NC(=O)CN(C)C(=O)c2cccc(S(=O)(=O)Nc3ccccc3OC)c2)c1 do in these assays?
AHR act: inactive

What do the screens show for `CN1CCN(c2ccc(NC(=O)c3ccc(-c4ccccc4F)o3)cc2)CC1`?
AHR act: 64

How did O=C(CN1C(=O)S/C(=C\C=C\c2ccccc2)C1=O)Nc1cccc(O)c1 do in these assays?
STAT1 act: 130; APP 5'UTR act: inactive; NF-kB expr up: 3.4; AHR act: inactive; Mdm2 ligase inh: inactive; PERK inh: inactive

What do the screens show for `Cc1cccc(NC(=S)c2nc3ccccc3s2)c1`?
STAT1 act: 143.3; APP 5'UTR act: 205.1; NF-kB expr up: 3.89; AHR act: 76.0; Mdm2 ligase inh: inactive; PERK inh: inactive

What do the screens show for `NC(=S)N=Nc1c(O)[nH]c2ccccc12`?
STAT1 act: inactive; APP 5'UTR act: inactive; NF-kB expr up: inactive; AHR act: inactive; Mdm2 ligase inh: inactive; PERK inh: inactive

How did N#Cc1ccc(OCC(=O)n2cc(C(=O)c3cc(Cl)cc(Cl)c3O)cn2)cc1 do in these assays?
AHR act: 70.2; PERK inh: inactive

How did COc1cc(CNc2ccc(CNc3ncn[nH]3)cc2)ccc1OCC(=O)NC(C)(C)C do in these assays?
STAT1 act: inactive; APP 5'UTR act: inactive; NF-kB expr up: inactive; AHR act: 56.3; Mdm2 ligase inh: inactive; PERK inh: inactive

Results for Cc1cc(Cl)ccc1Nc1ncccc1C(N)=O ?
STAT1 act: 130; APP 5'UTR act: inactive; NF-kB expr up: inactive; AHR act: inactive; Mdm2 ligase inh: inactive; PERK inh: inactive

What do the screens show for `N#C/C(=C\c1cccnc1)C(=O)Nc1cccc(Cl)c1`?
STAT1 act: inactive; APP 5'UTR act: inactive; NF-kB expr up: inactive; AHR act: inactive; Mdm2 ligase inh: inactive; PERK inh: inactive

Results for CCOC(=O)c1c(C)n(C)c2cc(-c3cccc(C(F)(F)F)c3)c(O)cc12 ?
STAT1 act: inactive; APP 5'UTR act: inactive; NF-kB expr up: inactive; AHR act: 49.3; Mdm2 ligase inh: inactive; PERK inh: inactive

How did O=C(CSc1nc2[nH]ncc2c(=O)[nH]1)NCc1ccccc1 do in these assays?
STAT1 act: inactive; APP 5'UTR act: inactive; NF-kB expr up: inactive; AHR act: inactive; Mdm2 ligase inh: inactive; PERK inh: inactive

What do the screens show for `COc1ccccc1NC(=O)c1cc(-c2ccc(C)o2)nc2ccccc12`?
AHR act: 72

What do the screens show for `COc1ccc(NC(=S)N(CCO)Cc2cc3c(C)cc(C)cc3[nH]c2=O)cc1`?
AHR act: 59; Mdm2 ligase inh: inactive; PERK inh: inactive

What do the screens show for `COc1ccc(C(=O)N2CCNC(=O)C2)cc1S(=O)(=O)Nc1ccc(Br)cc1`?
AHR act: inactive

How did CCOc1ccc(Br)cc1C(=O)N/N=C/c1c[nH]c2ccccc12 do in these assays?
AHR act: 47

How did CCNc1nc(Cl)nc(-c2cn(-c3ccccc3)c3ccccc23)n1 do in these assays?
AHR act: 62.1; Mdm2 ligase inh: inactive; PERK inh: inactive

Results for CN1CCN(C(=S)NCCc2ccccc2)CC1 ?
STAT1 act: inactive; APP 5'UTR act: inactive; NF-kB expr up: inactive; AHR act: inactive; Mdm2 ligase inh: inactive; PERK inh: inactive

How did COc1ccc(C(=O)Nc2ccccc2C(=O)O)cc1Cl do in these assays?
STAT1 act: inactive; APP 5'UTR act: inactive; NF-kB expr up: inactive; AHR act: inactive; Mdm2 ligase inh: inactive; PERK inh: inactive

How did Cc1cccc(-c2cc3c(nn2)-c2ccccc2C3=O)c1 do in these assays?
STAT1 act: inactive; NF-kB expr up: 6.9; AHR act: inactive; Mdm2 ligase inh: inactive; PERK inh: inactive

How did O=C(N/N=C/c1cn(-c2ccccc2)nc1-c1cccnc1)c1cccnc1 do in these assays?
STAT1 act: inactive; APP 5'UTR act: inactive; NF-kB expr up: inactive; AHR act: inactive; Mdm2 ligase inh: inactive; PERK inh: inactive

Results for CC(OC(=O)c1cccc(S(=O)(=O)N2CCCC2)c1)C(=O)NC1CCCCC1C (stereo unspecified) ?
AHR act: inactive

Results for COc1cc2ccccc2cc1C(=O)Nc1nccs1 ?
AHR act: 56.9

Results for Cc1ccc(C(=O)N2CCC(n3nccc3NC(=O)C3CCOC3)CC2)cc1 (stereo unspecified) ?
AHR act: inactive

How did Cc1cccc(C)c1NC(=O)NC1(C(=O)N2CCCC2)CCCCC1 do in these assays?
AHR act: inactive

Results for c1cncc(CNc2ncnc3ccc(-c4ccc5c(c4)OCO5)cc23)c1 ?
AHR act: 53

How did Cc1ccc(NCC(=O)N/N=C/c2ccncc2)cc1 do in these assays?
STAT1 act: inactive; APP 5'UTR act: inactive; NF-kB expr up: inactive; AHR act: 64; Mdm2 ligase inh: inactive; PERK inh: inactive

How did Cc1[nH]n(-c2ccccc2)c(=O)c1/C=N/NC(=O)COc1ccccc1[N+](=O)[O-] do in these assays?
STAT1 act: inactive; APP 5'UTR act: inactive; NF-kB expr up: inactive; AHR act: inactive; Mdm2 ligase inh: inactive; PERK inh: inactive

What do the screens show for `CN(C)CCCNC(=O)C1CCNCC1`?
STAT1 act: inactive; APP 5'UTR act: inactive; NF-kB expr up: inactive; AHR act: inactive; Mdm2 ligase inh: inactive; PERK inh: inactive

Results for Cc1ccc(-c2csc3nc(C)n(-n4c(C)ccc4C)c(=O)c23)o1 ?
STAT1 act: inactive; APP 5'UTR act: inactive; NF-kB expr up: inactive; AHR act: inactive; Mdm2 ligase inh: inactive; PERK inh: inactive

Results for O=c1oc(-c2ccco2)nc2ccccc12 ?
STAT1 act: inactive; APP 5'UTR act: inactive; NF-kB expr up: inactive; AHR act: inactive; Mdm2 ligase inh: inactive; PERK inh: inactive

Results for CCn1nc(C)cc1C(=O)N1CCc2c([nH]c3ccccc23)C1c1cc(F)ccc1F (stereo unspecified) ?
STAT1 act: 137; APP 5'UTR act: inactive; NF-kB expr up: inactive; AHR act: inactive; Mdm2 ligase inh: inactive; PERK inh: inactive

How did COc1cc(OC)c(OC)cc1C#N do in these assays?
STAT1 act: inactive; APP 5'UTR act: inactive; NF-kB expr up: inactive; AHR act: inactive; Mdm2 ligase inh: inactive; PERK inh: inactive
